# In ChEMBL document CHEMBL1139893, “Triterpene glycosides from the flower petals of sunflower (Helianthus annuus) and their anti-inflammatory activity” (2007):
# Tests used:
# Mus musculus [1] = assay: Antiinflammatory activity in ICR mouse assessed as inhibition of TPA-induced edema per ear applied topically 30 mins before TPA treatment; format: functional
# In short: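 Female SPF ICR mice. TPA (1.7 nmol, 1 µg) in 20 µL acetone was applied to the right ear only, 10 µL to each of the inner and outer surfaces. Sample or vehicle (CHCl3-MeOH 1:1, 20 µL) was applied topically about 30 min beforehand. Ear thickness was read with a pocket gauge before and 6 h after TPA. ID50 came from probit-graphic interpolation across four dose levels, five mice each.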
# Mus musculus [2] = assay: Inhibitory ratio of TPA-induced edema in presence of drug to TPA-induced edema in ICR mouse; format: functional
# In short: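 Topical sample at 1.0 mg/ear, or CHCl3-MeOH (1:1, 20 µL) vehicle control, given about 30 min before TPA (1.7 nmol in 20 µL acetone) on the right ear of female ICR mice. Ear thickness was gauged before and 6 h after TPA. InhR = [(Edema A − Edema B)/Edema A] × 100. Mean of five mice, Student's t-test.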
Compound,ID50 (Mus musculus [1]) [nmol],Ratio (Mus musculus [2]) [%]
COc1ccc2c(c1)c(CC(=O)O)c(C)n2C(=O)c1ccc(Cl)cc1 [INDOMETHACIN],838,96
C[C@@H]1O[C@@H](O[C@H]2[C@H](O[C@H]3CC[C@]4(C)[C@H]5CC=C6[C@@H]7CC(C)(C)CC[C@]7(C(=O)O[C@@H]7OC[C@H](O)[C@H](O)[C@H]7O[C@@H]7O[C@@H](C)[C@H](O[C@@H]8O[C@H](CO)[C@@H](O)[C@H](O)[C@H]8O)[C@@H](O)[C@H]7O)CC[C@@]6(C)[C@]5(C)CC[C@H]4C3(C)C)O[C@H](CO)[C@@H](O[C@@H]3OC[C@@H](O)[C@H](O)[C@H]3O)[C@@H]2O)[C@H](O)[C@H](O)[C@H]1O [HELIANTHOSIDE 1],144,71
C[C@@H]1O[C@@H](O[C@H]2CC[C@]3(C)[C@H]4CC=C5[C@@H]6CC(C)(C)CC[C@]6(C(=O)OC6OC[C@@H](O)[C@@H](O)[C@@H]6O[C@@H]6O[C@@H](C)[C@H](O[C@@H]7O[C@H](CO)[C@@H](O)[C@H](O)[C@H]7O)[C@@H](O)[C@H]6O)[C@H](O)C[C@@]5(C)[C@]4(C)CC[C@H]3C2(C)C)[C@H](O)[C@H](O)[C@H]1OC1OC[C@@H](O)[C@H](O)[C@H]1O (stereo partly specified) [HELIANTHOSIDE B],65,80
C[C@@H]1O[C@@H](O[C@H]2[C@H](O[C@H]3CC[C@]4(C)[C@H]5CC=C6[C@@H]7CC(C)(C)CC[C@]7(C(=O)O[C@@H]7O[C@H](CO)[C@@H](O)[C@H](O)[C@H]7O[C@@H]7O[C@@H](C)[C@H](O[C@@H]8O[C@H](CO)[C@@H](O)[C@H](O)[C@H]8O)[C@@H](O)[C@H]7O)[C@H](O)C[C@@]6(C)[C@]5(C)CC[C@H]4C3(C)C)O[C@H](CO)[C@@H](O[C@@H]3OC[C@@H](O)[C@H](O)[C@H]3O)[C@@H]2O)[C@H](O)[C@H](O)[C@H]1O [HELIANTHOSIDE 3],156,73
C[C@@H]1O[C@@H](O[C@@H]2[C@@H](O)[C@H](O[C@H]3CC[C@]4(C)[C@H]5CC=C6[C@@H]7CC(C)(C)CC[C@]7(C(=O)O[C@@H]7O[C@H](CO)[C@@H](O)[C@H](O)[C@H]7O[C@@H]7O[C@@H](C)[C@H](O)[C@@H](O)[C@H]7O)[C@H](O)C[C@@]6(C)[C@]5(C)CC[C@H]4C3(C)C)O[C@H](CO)[C@H]2O[C@@H]2OC[C@@H](O)[C@H](O)[C@H]2O)[C@H](O)[C@H](O)[C@H]1O [HELIANTHOSIDE 5],155,63
C[C@@H]1O[C@@H](O[C@@H]2[C@@H](O)[C@H](O[C@H]3CC[C@@]4(C)[C@@H](CC[C@]5(C)[C@@H]4CC=C4[C@@H]6CC(C)(C)CC[C@]6(C(=O)O[C@@H]6OC[C@@H](O)[C@H](O)[C@H]6O[C@@H]6O[C@@H](C)[C@H](O[C@@H]7O[C@H](CO)[C@@H](O)[C@H](O)[C@H]7O)[C@@H](O)[C@H]6O)[C@H](O)C[C@]45C)[C@]3(C)CO)O[C@H](CO)[C@H]2O[C@@H]2OC[C@@H](O)[C@H](O)[C@H]2O)[C@H](O)[C@H](O)[C@H]1O [HELIANTHOSIDE 4],262,75
C[C@]12CCC(=O)C=C1CC[C@@H]1[C@@H]2[C@@H](O)C[C@@]2(C)[C@H]1CC[C@]2(O)C(=O)CO [HYDROCORTISONE],83,99
C[C@@H]1O[C@@H](O[C@@H]2[C@@H](O)[C@H](O[C@H]3CC[C@]4(C)[C@H]5CC=C6[C@@H]7CC(C)(C)CC[C@]7(C(=O)O[C@@H]7OC[C@H](O)[C@H](O)[C@H]7O[C@@H]7O[C@@H](C)[C@H](O[C@@H]8O[C@H](CO)[C@@H](O)[C@H](O)[C@H]8O)[C@@H](O)[C@H]7O)[C@H](O)C[C@@]6(C)[C@]5(C)CC[C@H]4C3(C)C)O[C@H](CO)[C@H]2O[C@@H]2OC[C@@H](O)[C@H](O)[C@H]2O)[C@H](O)[C@H](O)[C@H]1O [HELIANTHOSIDE 2],135,77
